Calls of active or inactive are those of the source. No cut-off for these calls is given here.
Experiments:
ARPE-19 [1] = experiment: Neuroprotective activity against Fenton reagent-induced ROS generation in human ARPE19 cells assessed as increase in GSH level at 1 mM after 2 hrs by DTNB method; format: functional, cell-based
Method in brief: (§1)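 Cells grown in 60 or 150 mm dishes and exposed 2 h to Fenton reagent (1 mM H2O2 + 1 mM Fe2+) with or without 1 mM compound in 0.16% DMSO. Intracellular glutathione then measured. Mean ± SEM, n = 6. ANOVA.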

SH-SY5Y [2] = experiment: Neuroprotective activity against Fenton reagent-induced hydroxy radical-stimulated cytotoxicity in human SH-SY5Y cells assessed as cell survival at 1 to 1000 uM preincubated for 1 hr followed by Fenton reagent challenge for 2 hrs by fluorescence-based LIVE/DEAD viability/cytotoxicity assay; format: functional
Method in brief: (§2)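 After a PBS wash, cells preincubated 1 h at 37 °C in serum-free medium with 1–1000 μM compound. Fenton reagent (Fe2+/H2O2, 100 μM final) then added for 2 h. Stained 15 min at 37 °C with calcein AM 8 μM and EthD-1 16 μM. Fluorescence read at 494/517 and 528/617 nm. % live cells calculated from blank-corrected single-dye controls; dead-cell control 70% ethanol. Mean ± SEM, n = 6.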

ARPE-19 [3] = experiment: Antioxidant activity in human ARPE19 cells assessed as reduction of xanthine oxidase-mediated superoxide generation preincubated for 1 hr followed by xanthine oxidase challenge for 1 hr by MitoSOX staining-based fluorescence analysis; format: functional, cell-based
Method in brief: (§3)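 Cells washed with PBS, then preincubated 1 h at 37 °C in serum-free medium with 1, 10, 100 or 1000 μM compound, or SOD 25 μg/mL as reference. Xanthine oxidase added (25 mU/mL; ~100 μM superoxide) for 1 h more. After a PBS wash, cells stained with MitoSOX Red (5 μM) for 2 h. Fluorescence read at Ex/Em 510/580 nm.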

ARPE-19 [4] = experiment: Neuroprotective activity against Fenton reagent-induced ROS generation-stimulated cytotoxicity in human ARPE19 cells assessed as cell viability at 1 mM after 2 hrs by MTS assay; format: functional, cell-based
Method in brief: (§4)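 Cells in 96-well format exposed 2 h to Fenton reagent (1 mM H2O2 + 1 mM Fe2+) with or without 1 mM compound in 0.16% DMSO. Viability by MTS assay, normalized to untreated cells without Fenton reagent (100%). Mean ± SEM, n = 4. ANOVA.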

Brain = experiment: Drug uptake in brain of C57BL/6 mouse assessed per mg of protein at 80 mg/kg, po administered everyday for 14 days by HPLC-MS analysis; format: ADME, organism-based; details: in vivo, 336 h
Method in brief: (§5)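 C57BL/6 mice fed chow containing 0.05% compound (~80 mg/kg/day average) for 14 days. Perfused with PBS; brain, lens and neural retina homogenized in ice-cold 10 mM acetate pH 4 with internal standard. Extracted with TCA precipitation and chloroform. Analyzed by reverse-phase C18 HPLC.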

SH-SY5Y [5] = experiment: Neuroprotective activity against Fenton reagent-induced ROS generation in human SH-SY5Y cells assessed as increase in GSH level at 1 mM after 2 hrs by DTNB method; format: functional, cell-based; method in brief: as §1
SH-SY5Y [6] = experiment: Antioxidant activity in human SH-SY5Y cells assessed as reduction of xanthine oxidase-mediated superoxide generation preincubated for 1 hr followed by xanthine oxidase challenge for 1 hr by MitoSOX staining-based fluorescence analysis; format: functional, cell-based; method in brief: as §3
[7] = Drug uptake in lens of C57BL/6 mouse assessed per mg of protein at 80 mg/kg, po administered everyday for 14 days by HPLC-MS analysis; format: ADME, organism-based, Lens of camera-type eye; details: in vivo, 336 h; method in brief: as §5
SH-SY5Y [8] = experiment: Neuroprotective activity against Fenton reagent-induced ROS generation-stimulated cytotoxicity in human SH-SY5Y cells assessed as cell viability at 1 mM after 2 hrs by MTS assay; format: functional, cell-based; method in brief: as §4
[9] = Drug uptake in neural retina of C57BL/6 mouse assessed per mg of protein at 80 mg/kg, po administered everyday for 14 days by HPLC-MS analysis; format: ADME, organism-based; details: in vivo, 336 h; method in brief: as §5
ARPE-19 [10] = experiment: Neuroprotective activity against Fenton reagent-induced hydroxy radical-stimulated cytotoxicity in human ARPE19 cells assessed as cell survival at 1 to 1000 uM preincubated for 1 hr followed by Fenton reagent challenge for 2 hrs by fluorescence-based LIVE/DEAD viability/cytotoxicity assay; format: functional; method in brief: as §2
[11] = Metal chelating activity assessed as stoichiometric ratio of compound to Fe2+ ion at 0.1 to 0.5 mM of compound and metal ion mixture after 45 mins by spectrophotometric analysis; format: physicochemical; details: 0.75 h, 500 µM
Method in brief: (§6)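 Job continuous-variation method at 23 °C. Compound dissolved in acetonitrile, then diluted to 0.1 mM stock in 1 mM acetate pH 6.5. Compound + ion at constant total 0.1–0.5 mM with varied mole fraction. After 45 min equilibration, UV absorbance scanned 210–310 nm. Stoichiometry taken from the intersection of lines. Mean ± SD, n = 3.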

[12] = Cytotoxicity against human ARPE19 cells assessed as reduction in cell viability at 1 mM after 2 hrs by MTS assay; format: cell-based; details: arpe-19, 2 h, 1000 µM
Method in brief: (§7)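 ARPE-19 grown in DMEM + 4% FBS and SH-SY5Y in EMEM/F12 + 10% FBS, at 37 °C, 5% CO2. Plated at 1 × 10^4 cells/well. Exposed 2 h to 1 mM compound (0.16% DMSO) without oxidant. Viability by MTS. Mean ± SEM, n = 4, ANOVA versus blank control.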

[13] = Metal chelating activity assessed as stoichiometric ratio of compound to Zn2+ ion at 0.1 to 0.5 mM of compound and metal ion mixture after 45 mins by spectrophotometric analysis; format: physicochemical; details: 0.75 h, 500 µM; method in brief: as §6
[14] = Metal chelating activity assessed as stoichiometric ratio of compound to Cu+ ion at 0.1 to 0.5 mM of compound and metal ion mixture after 45 mins by spectrophotometric analysis; format: physicochemical; details: 0.75 h, 500 µM; method in brief: as §6
[15] = Metal chelating activity assessed as stoichiometric ratio of compound to Mn2+ ion at 0.1 to 0.5 mM of compound and metal ion mixture after 45 mins by spectrophotometric analysis; format: physicochemical; details: 0.75 h, 500 µM; method in brief: as §6
[16] = Metal chelating activity assessed as stoichiometric ratio of compound to Ca2+ ion at 0.1 to 0.5 mM of compound and metal ion mixture after 45 mins by spectrophotometric analysis; format: physicochemical; details: 0.75 h, 500 µM; method in brief: as §6
[17] = Metal chelating activity assessed as stoichiometric ratio of compound to Mg2+ ion at 0.1 to 0.5 mM of compound and metal ion mixture after 45 mins by spectrophotometric analysis; format: physicochemical; details: 0.75 h, 500 µM; method in brief: as §6
SH-SY5Y [18] = experiment: Cytotoxicity against human SH-SY5Y cells assessed as reduction in cell viability at 1 mM after 2 hrs by MTS assay; format: cell-based; details: 1000 µM; method in brief: as §7
[19] = Metal chelating activity assessed as stoichiometric ratio of compound to Fe3+ ion at 0.1 to 0.5 mM of compound and metal ion mixture after 45 mins by spectrophotometric analysis; format: physicochemical; details: 0.75 h, 500 µM; method in brief: as §6
[20] = Metal chelating activity assessed as stoichiometric ratio of compound to Cu2+ ion at 0.1 to 0.5 mM of compound and metal ion mixture after 45 mins by spectrophotometric analysis; format: physicochemical; details: 0.75 h, 500 µM; method in brief: as §6

Drug uptake [7] | Drug uptake [9] | Ratio [11] | Ratio [13] | Ratio [14] | Ratio [15] | Ratio [16] | Ratio [17] | Ratio [19] | Ratio [20] | SMILES | Activity (ARPE-19 [1]) | Activity (SH-SY5Y [2]) | Activity (ARPE-19 [3]) | Activity (ARPE-19 [4]) | Activity (SH-SY5Y [5]) | Activity (SH-SY5Y [6]) | Activity (SH-SY5Y [8]) | Activity (ARPE-19 [10]) | Activity [12] | Activity (SH-SY5Y [18]) | other results
Active | Active | – | – | – | – | – | – | – | – | CN(C)S(=O)(=O)N1CC(=O)N(c2ncc(O)cn2)C(=O)C1 | Active | Dose-dependent effect | Dose-dependent effect | Active | Active | Dose-dependent effect | Active | Dose-dependent effect | – | – | Drug uptake (Brain): 3 ng/mg
Active | Active | 2.06 | 1.87 | 2.01 | 2.14 | 0 | 0 | 2.01 | 2.28 | O=C1CCC(=O)N1c1ncc(O)cn1 | Active | Dose-dependent effect | Dose-dependent effect | Active | Active | Dose-dependent effect | Active | Dose-dependent effect | Non-toxic | Non-toxic | –
Active | Active | 1.85 | 1.99 | 1.86 | 1.91 | 0 | 0 | 1.92 | 1.75 | O=C1CCCC(=O)N1c1ncc(O)cn1 | Active | – | – | Active | Active | – | Active | – | Non-toxic | Non-toxic | –

The next lines start with the compound.

SMILES | Drug uptake [7] | Drug uptake [9] | Ratio [11] | Ratio [13] | Ratio [14] | Ratio [15] | Ratio [16] | Ratio [17] | Ratio [19] | Ratio [20] | Activity (ARPE-19 [1]) | Activity (SH-SY5Y [2]) | Activity (ARPE-19 [3]) | Activity (ARPE-19 [4]) | Activity (SH-SY5Y [5]) | Activity (SH-SY5Y [6]) | Activity (SH-SY5Y [8]) | Activity (ARPE-19 [10]) | Activity [12] | Activity (SH-SY5Y [18]) | other results
COc1nc(N2C(=O)CN(S(=O)(=O)N(C)C)CC2=O)nc(OC)c1O | Active | Active | – | – | – | – | – | – | – | – | – | – | – | – | – | – | – | – | – | – | Drug uptake (Brain): 4 ng/mg
COc1nc(N2C(=O)CCC2=O)nc(OC)c1O | Active | Active | 2.03 | 2.01 | 2.03 | 2.22 | 0 | 0 | 2.12 | 2.13 | Active | Dose-dependent effect | Dose-dependent effect | Active | Active | Dose-dependent effect | Active | Dose-dependent effect | Non-toxic | Non-toxic | –
Cc1c(C)c2c(c(C)c1O)CCC(C)(C(=O)O)O2 (stereo unspecified) [TROLOX] | – | – | – | – | – | – | – | – | – | – | Active | Dose-dependent effect | Dose-dependent effect | Active | Active | Dose-dependent effect | Active | Dose-dependent effect | Non-toxic | Non-toxic | –
Oc1c(I)cc(Cl)c2cccnc12 [CLIOQUINOL] | – | – | – | – | – | – | – | – | – | – | Active | Dose-dependent effect | Dose-dependent effect | Active | Active | Dose-dependent effect | Active | Dose-dependent effect | 30% | 20% | –
COc1nc(N2C(=O)CCCC2=O)nc(OC)c1O | Active | Active | 1.97 | 2.09 | 1.97 | 2.12 | 0 | 0 | 1.82 | 1.86 | Active | – | – | Active | Active | – | Active | – | Non-toxic | Non-toxic | –

From ChEMBL document CHEMBL3739318, “Orally Bioavailable Metal Chelators and Radical Scavengers: Multifunctional Antioxidants for the Coadjutant Treatment of Neurodegenerative Diseases” (J Med Chem, 2015)
